# Bioassay records: PubChem BioAssay, Sanford-Burnham Center for Chemical Genomics
# SENP6 inh = inhibitors of human SENP6 protease | hit rate 1.8% among 330,000 | inhibition, % at 10 µM | Recombinant SENP6 catalytic domain, aminoluciferin luminescence;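 active = inhibition above about 50% at the single tested dose, limit read from the data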
# SENP8 block-1 = inhibitors of human SENP8 protease. Q96LD8. purified SENP8, Z-RLRGG-aminoluciferin cleavage, luminescence. inhibition, % at 10 µM. hit rate 1.2% among 330,000. AID 2540; in the data active = inhibition above about 50%
# SENP8 block-2 = SENP8 (human) protease inhibition. Q96LD8. recombinant SENP8, Nedd8 substrate fluorescence. inhibition, % at 20 µM. hit rate 0.64% among 360,000; in the data active = inhibition mostly above about 40%, no sharp cut-off; inactive = mostly below about 27%
# SENP7 inh = SENP7 protease inhibition; Q9BQF6; recombinant SENP7, Z-RLRGG-aminoluciferin luminescence, 40 min; inhibition, % at 5 µM; hit rate 1.5% among 330,000; AID 434973;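 active = inhibition above about 50% at the single test dose, limit read from the data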
# SENP1 inh = SENP1 (human) catalytic domain inhibition; Q9P0U3; recombinant SENP1 catalytic domain, CyPet-SUMO1-YPet FRET cleavage; inhibition, % at 10 µM; hit rate 0.21% among 360,000; AID 624204;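 active = inhibition at least 30% at 10 µM, raw YFP signal under a set limit, fluorescence ratio 0.5 to 1.5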
# Target sequence (Q9P0U3 419-644 limits assumed): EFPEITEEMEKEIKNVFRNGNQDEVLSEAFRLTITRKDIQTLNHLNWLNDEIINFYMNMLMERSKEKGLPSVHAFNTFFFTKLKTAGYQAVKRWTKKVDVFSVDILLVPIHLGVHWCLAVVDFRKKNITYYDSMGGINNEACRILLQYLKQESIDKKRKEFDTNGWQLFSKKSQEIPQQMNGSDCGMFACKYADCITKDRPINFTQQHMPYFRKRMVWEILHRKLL
#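 Assay system: hSENP1 catalytic domain, recombinant. Amount: SENP1 enzyme, 20 pM final. Schedule: 50 min reaction, RT, dark. Technique: FRET, CFP and YFP emission. Control set: no-enzyme wells low, DMSO-plus-enzyme wells high control.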
# SENP8 conf = confirmation of human SENP8 protease inhibitors; shares compounds with SENP7 inh; Recombinant SENP8, Z-RLRGG-aminoluciferin luminescence, 60 min; inhibition, % at 12.5 µM; hit rate 40% among 6,200; AID 488912;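 active = mean inhibition across replicates above about 50%, limit read from the data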
# SENP6 conf = confirmation of human SENP6 protease inhibitors; shares compounds with SENP7 inh; recombinant SENP6, Z-RLRGG-aminoluciferin luminescence; inhibition, % at 12.5 µM; hit rate 58% among 6,200; AID 488915
# SENP7 confirm = confirmation of human SENP7 protease inhibitors. shares compounds with SENP7 inh. recombinant SENP7, Z-RLRGG-aminoluciferin luminescence, 40 min. inhibition, % at 12.5 µM. hit rate 69% among 6,200. AID 488917
# Casp3 select = inhibits human caspase-3 in SENP selectivity test | hit rate 60% among 6,200 | AID 488918 | shares compounds with SENP7 inh | inhibition, % at 12.5 µM | purified caspase-3, Z-DEVD-aminoluciferin luminescence, 60 min;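 active = mean inhibition above about 50%, limit read from the data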
# Target sequence (P42574 28-227 limits assumed): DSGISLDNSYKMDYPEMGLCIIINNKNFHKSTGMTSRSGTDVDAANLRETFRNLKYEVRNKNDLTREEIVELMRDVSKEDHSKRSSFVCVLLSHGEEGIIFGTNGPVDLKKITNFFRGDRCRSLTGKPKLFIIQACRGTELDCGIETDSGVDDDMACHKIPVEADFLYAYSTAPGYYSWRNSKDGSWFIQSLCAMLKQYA
# SENP luc ctr = counter-screen for SENP inhibitors: luminescence interference; shares compounds with SENP7 inh; Pre-incubated SENP8/Z-RLRGG-aminoluciferin, luciferase luminescence interference; inhibition, % at 12.5 µM; hit rate 39% among 6,200; AID 488919;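 active = mean inhibition above about 50% when retested at one dose, limit read from the data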
# Hits are given with their value; n = inactive; x = not tested or not shown. Sampled rows, rich in hits. Any-hit rate of the full collection: about 2.5%.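 The calls were made as follows, unless noted: active = mean inhibition above about 50% in the one-dose retest (limit read from the data); inactive = the rest.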
SMILES,SENP6 inh,SENP8 block-1,SENP8 block-2,SENP7 inh,SENP1 inh,SENP8 conf,SENP6 conf,SENP7 confirm,Casp3 select,SENP luc ctr
O=C(COC(=O)c1cccc(NS(=O)(=O)/C=C/c2ccccc2)c1)Nc1ccccc1OC(F)F,n,n,n,n,n,x,x,x,x,x
Brc1ccc(-c2cn3nc4c(nc3n2)CCCC4)cc1,69.9,73.9,n,n,n,n,66.4,59.9,n,n
CCCNS(=O)(=O)c1cccc(C(=O)NNC(=O)c2cc(C)oc2C)c1,n,n,n,n,n,x,x,x,x,x
Cc1ccc2nc(-c3cccc(N)c3)[nH]c2c1,93.5,88.2,n,95.7,n,n,91.4,100.8,95.4,92.7
Cc1ccc(-n2c(C)cc(C3=NNC(=NC4CC4)SC3)c2C)cc1C,n,56.0,n,n,n,82.3,83.5,92.9,73.7,53.4
CCOc1cc(CNCc2ccncc2)cc(Cl)c1OC,n,n,n,n,n,x,x,x,x,x
Cn1cccc1-c1nc2ccc(NC(=O)c3ccco3)cc2[nH]1,n,n,n,n,n,x,x,x,x,x
c1ccc(-c2csc(NC3CCCCC3)n2)cc1,66,n,n,n,n,83,82,95,62,67
O=[N+]([O-])c1c(NCCCO)cc(Sc2nc3ccccc3s2)c2nonc12,82,91,n,80,n,n,n,n,n,n
COc1cc(S(N)(=O)=O)c(OC)cc1N,n,n,n,n,n,x,x,x,x,x
CCOc1ccc(NC(=O)c2[nH]c(C)c(C(C)=O)c2C)cc1,50,n,n,59,n,57,50,81,75,62
CCOc1ccc(NC2=CC(=O)C(=O)c3ccccc32)cc1,x,x,n,x,n,x,x,x,x,x
COc1ccc(CCN2C(=O)c3ccccc3C2c2nnnn2-c2c(C)cccc2C)cc1OC (stereo not given),x,x,n,x,n,x,x,x,x,x
O=C1/C(=C/c2cccs2)Sc2ccccc21,86,81,n,93,n,n,n,58,n,n
COc1cc(NC(=O)n2ncc3cc(Cl)ccc32)cc(OC)c1,n,54,n,n,n,n,n,n,n,n
CCN1C(=O)/C(=C/C=C2/SCCN2C)SC1=S,80,n,47,77,n,n,n,n,n,n
Cc1cc(C)cc(C(O)c2ncc(-c3ccc(C(F)(F)F)cc3)[nH]2)c1 (stereo not given),x,x,n,x,n,x,x,x,x,x
Cc1[nH]n(-c2ccccc2)c(=O)c1N=Nc1cccc(S(=O)(=O)N2CCOCC2)c1,n,n,n,n,n,x,x,x,x,x
CC(=O)Nc1ccc(-c2cn3ccsc3n2)cc1,n,n,n,n,n,x,x,x,x,x
Cc1nc2sc(-c3ccccc3)cc2c(=O)n1-n1cccc1,62,n,n,n,n,n,n,n,n,n
Nc1cccc2c1C(=O)N(c1ccccc1)C2=O,n,n,n,n,n,x,x,x,x,x
CN(C(=O)COC(=O)c1cccnc1Nc1ccccc1F)C1CCS(=O)(=O)C1 (stereo not given),57.8,n,n,55.6,n,n,n,74.3,74.9,53.0
NC(=S)n1[nH]c(-c2ccc([N+](=O)[O-])cc2)c(N=Nc2cccc([N+](=O)[O-])c2)c1=O,x,x,n,x,n,x,x,x,x,x
COc1cccc(Cn2c(N)c(C#N)c3nc4ccccc4nc32)c1OC,85,n,n,n,n,n,n,n,n,n
O=C(NCC(F)(F)F)[C@H]1O[C@@H](n2ccc(=O)[nH]c2=O)[C@H](O)[C@@H]1O,x,x,n,x,n,x,x,x,x,x
SMILES,SENP6 inh,SENP8 block-1,SENP8 block-2,SENP7 inh,SENP1 inh,SENP8 conf,SENP6 conf,SENP7 confirm,Casp3 select,SENP luc ctr
CCOCCc1nnc(NC(=O)CCS(=O)(=O)c2ccccc2)s1,n,n,n,n,n,x,x,x,x,x
CCc1cc(Br)ccc1NC(=S)NCCc1ccccc1,n,n,n,n,n,x,x,x,x,x
COc1cc([N+](=O)[O-])cc(/C=N/NC(=O)C(C)Nc2cccc3ccccc23)c1O (stereo not given),68,n,n,n,n,n,n,n,n,n
COc1cccc2cc(-c3cn4ccc(C)cc4n3)c(=O)oc12,n,n,n,50.0,n,n,n,n,n,n
COc1ccc(/C=C2\CCC(C3CCCC3)C2=O)cc1 (stereo not given),54.4,77.4,n,90.0,n,n,n,n,69.2,n
COc1ccccc1C(=O)NNC(=O)c1ccc(Br)cc1,n,n,n,n,n,x,x,x,x,x
C=CCn1c(N)c(C(=O)NCC2CCCO2)c2nc3ccccc3nc21 (stereo not given),91.4,90.0,n,n,n,n,n,n,n,n
CC(=O)c1sc(NC(=O)c2cc(=O)c3ccccc3o2)nc1C,82.3,67.0,n,64.4,n,79.3,81.7,96.2,90.3,n
Cc1ccc(/C=N/NC(=O)c2ccc(Br)o2)s1,n,n,n,n,n,x,x,x,x,x
COc1ccc(OC)c2c(C)cc(N3CCN(C(=O)c4ccc(Cl)cc4)CC3)nc12,69.2,n,n,n,n,n,n,n,n,n
Cc1occc1C(=O)Nc1cccc(C(=O)O)c1,96,91,n,96,n,95,95,101,72,93
Fc1cccc(F)c1CSc1nc2ccccc2[nH]1,77,52,n,74,n,62,62,89,71,74
Nc1nc2ccccc2[nH]1,n,n,n,n,n,x,x,x,x,x
CC1OC(Nc2ccc(N=Nc3ccccc3)cc2)C(O)C(O)C1O (stereo not given),n,n,n,n,n,x,x,x,x,x
O=c1[nH]c(N/N=C/c2ccc(O)cc2)nc2ccccc12,75.2,60.4,n,51.0,n,n,61.9,86.0,81.2,71.1
O=C(/C=C/c1ccc(O)cc1)c1ccccc1,n,95,n,93,n,n,99,103,92,98
CCOc1ccc(/C=C2\CCC(C3CCCC3)C2=O)cc1 (stereo not given),n,n,n,71.2,n,n,n,n,n,n
CSc1nc2ccc(NC(=O)c3ccc(F)c(F)c3)cc2s1,56,n,n,74,n,n,n,n,n,n
Cc1ccc(NC(=O)c2ccco2)cc1C,67.2,n,n,65.2,n,50.1,n,79.8,72.6,52.0
O=C(Cc1ccccc1)Nc1nc(=O)c2ccccc2s1,n,n,n,n,n,x,x,x,x,x
CC1=C(C(=O)Nc2cccc(F)c2)C(c2ccsc2)C2=C(CC(C)(C)CC2=O)N1 (stereo not given),n,n,n,n,n,x,x,x,x,x
COc1ccccc1C(=O)COC(=O)c1cccs1,n,n,n,n,n,x,x,x,x,x
Cc1cccc(Nc2nnc(SCc3cn4ccsc4n3)s2)c1,56,n,n,61,n,n,n,72,n,55
